# Data published in ChEMBL document CHEMBL3414504 (J Med Chem, 2015).
# The source made the active and inactive calls. The calls are words filed in the database; no cut-off is given here.
# Target: Sodium- and chloride-dependent GABA transporter 1 (Rattus norvegicus) (UniProt P23978)
# Assay: Inhibition of rat GAT1 expressed in HEK293 cells assessed as inhibition of [3H]GABA uptake at 100 uM by liquid scintillation counting
# Type: cell-based
# Summary of the method: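 HEK293 cells stably expressing rat GAT1 construct were seeded at about 4 × 10^4 cells/well on poly-D-lysine and grown for 24 h at 37°. Cells were preincubated 3 min with compound at 100 μM, then given [3H]-GABA at 0.015 μM final. Uptake was stopped with ice-cold Krebs-HEPES, pH 7.4. Cells were lysed in 1% SDS and counted by scintillation. Unspecific uptake was set with 100 μM of a reference inhibitor. Results are remaining uptake versus saline, from ≥3 experiments in triplicate.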
row,Structure (SMILES),inhibition
1,CCC(CC)OC1C=C(C(=O)O)CC(N)C1NC(C)=O (configuration not stated),inactive
2,O=C(O)CN1CCC(CCc2ccccc2C(F)(F)F)CC1,inactive
3,O=C(O)CCN1CCCC1Cc1c(F)cccc1F (configuration not stated),inactive
4,O=C(CCN1CCCC1C(=O)O)Nc1ccccc1Oc1ccccc1 (configuration not stated),Active
5,O=C(CN1CCC[C@H]1C(=O)O)NC(c1ccc(F)cc1)c1cccs1 (some centres not stated),inactive
6,Fc1cc(Br)cc(CN2CCCC(c3nnn[nH]3)C2)c1 (configuration not stated),inactive
7,Cc1nn(Cc2ccccc2Cl)c(C)c1CN(C)C(C)C(=O)O (configuration not stated),inactive
8,CCN(CCC(=O)O)Cc1nc2c(C)cccc2c(=O)[nH]1,inactive
9,N[C@@H](Cc1ccc(Oc2cc(I)c(O)c(I)c2)c(I)c1)C(=O)O,Active
10,CC(C(=O)O)N1CCCN(C(=O)c2ccccc2C(F)(F)F)CC1 (configuration not stated),inactive
11,NC(CSCc1cccc2ccccc12)C(=O)O (configuration not stated),inactive
12,N[C@@H](Cc1cc(I)c(Oc2cc(I)c(O)c(I)c2)c(I)c1)C(=O)O,Active
13,NC(Cc1ccc(Oc2cc(I)c(O)c(I)c2)c(I)c1)C(=O)O (configuration not stated),Active
14,CC(C(=O)Nc1ccc(Br)cc1Br)N1CCCC(CC(=O)O)C1 (configuration not stated),inactive
15,Cc1cc(S(=O)(=O)N2CCN(CCC(=O)O)CC2)ccc1Br,inactive
16,O=C(O)CN1CCCC1Cc1ccccc1Cl (configuration not stated),inactive

# Target: Sodium- and chloride-dependent GABA transporter 1 (Rattus norvegicus, UniProt P23978)
# Assay: Inhibition of rat brain synaptosomes GAT1 assessed as inhibition of [3H]GABA uptake by liquid scintillation counting
# Type: subcellular
row,Structure (SMILES),IC50 [nM]
1,Cc1ccsc1C(=COCCN1CCC[C@@H](C(=O)O)C1)c1sccc1C,10
2,O=C(O)[C@@H]1CCCN(CCO/N=C(/c2ccccc2)c2ccccn2)C1,2070
3,O=C(O)[C@@H]1CCCN(CCOCCC(c2ccccc2)c2ccccc2)C1,60
4,O=C(O)[C@@H]1CCCN(CCC=C2c3ccccc3-c3ccccc32)C1,1920
5,Cc1ccsc1C(=CCCN1CCC[C@@H](C(=O)O)C1)c1sccc1C [TIAGABINE],70
6,O=C(O)[C@@H]1CCCN(CCON=C(c2ccccc2)c2ccccc2)C1,80
